# Laboratory results reported in article PMC11900868 (Science Advances, 2025).
# Tested on: CCl4-induced liver fibrosis mice
# Experiment: Res treatment of CCl4-induced liver fibrosis, histology and immunohistochemistry
# Format: in vivo, male Balb/c mice
# Details: CCl4 10 weeks then discontinued; 10 mg/kg intraperitoneal twice a week
# Procedure, shortened: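 Fibrosis induced in male Balb/c mice by intraperitoneal 20% CCl4 in olive oil twice weekly: 0.1 ml week 1, 0.15 ml week 2, 0.2 ml thereafter. After 10 weeks, CCl4 stopped and resveratrol given intraperitoneally at 10 mg/kg twice weekly for 1 or 3 weeks. Liver sections stained with H&E and Sirius red, plus α-SMA and FAP immunostaining. Percent positive area quantified; mean ± SD, ANOVA.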
structure (smiles),measurement,value
"Oc1ccc(/C=C/c2cc(O)cc(O)c2)cc1 [Res, resveratrol]","fibrotic tissue, HSCs activation and FAP expression after 1 week of treatment","significant reduction in fibrotic tissue, HSCs activation, and FAP expression levels"
same,"fibrotic tissue, HSCs activation and FAP expression after 3 weeks of treatment",all parameters approached normal levels
